17 compounds from ChEMBL document CHEMBL1159067, “Benzimidazole- and indole-substituted 1,3'-bipyrrolidine benzamides as histamine H3 receptor antagonists” (Bioorg Med Chem Lett, 2010) can be followed below.

Converted amounts (≈) assume the structure as drawn. The source made the active and inactive calls.

One may read the solubility as the dissolved amount per volume that the medium holds. Usually Ki stands for the equilibrium dissociation constant of an inhibitor or competing ligand from its target. Higher therefore signals weaker binding. One may read the AUC as concentration integrated over time. Read a low AUC as low exposure. The term Cmax denotes the peak of the concentration-time curve. In general, clearance refers to the volume of plasma or blood freed of the substance per unit of time. A low value points to inefficient removal. Usually Tmax stands for the time at which the peak concentration occurs. What is called half-life is the time needed for the level to fall by half in the phase considered. Low readings indicate rapid decline, high ones slow decline. One may read the Kp as tissue or fluid exposure divided by exposure in the circulation. In general, bioavailability refers to dose-corrected exposure relative to a reference, in per cent. By fraction unbound is commonly meant free concentration divided by total concentration. A lower fraction unbound goes with little free substance.

A short description of series [1]: Aqueous solubility at pH 3.1. It counts as physicochemical. To be noted: aqueous medium.
Series [2] is described as follows: Permeability by PAMPA. It is filed as ADME. To be noted: read-out: permeability. The method, boiled down:
(§1)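 Passive permeability was measured by PAMPA, or by its blood–brain barrier variant PAMPA–BBB. Each gives effective permeability in units of 10^-6 cm/s.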
Background: In PAMPA a lipid-coated filter parts donor from acceptor wells.

Series [3] is described as follows: Blood-brain barrier permeability by PAMPA-BBB assay. It is filed as ADME. An outline of the steps:
as §1

Series [4] concerns the target Histamine H3 receptor (Homo sapiens, UniProt Q9Y5N1). Nature of the series: Displacement of [3H](R)-alpha-methylhistamine from human cloned histamine H3 receptor expressed in HEK293T cells by liquid scintillation spectrometry. It counts as cell-based, HEK-293T. On the technique in general: In a radioligand displacement assay an active substance lowers the binding of a labelled ligand.

Series [5] addresses Histamine H3 receptor (Rattus norvegicus, UniProt Q9QYN8). Kind of series: Binding affinity to rat histamine H3 receptor.
Series [6] in a line: AUC in rat plasma at 30 mg/kg, ip. The arrangement: dose 30 mg/kg, route intraperitoneal. It counts as ADME, organism-based.
Series [7] is described as follows: Cmax in rat at 10 mg/kg, po. The arrangement: dose 10 mg/kg, route oral. The settings on record: in vivo. It counts as ADME, organism-based.
Series [8] can be described thus: Cmax in rat plasma at 30 mg/kg, ip. It is filed as ADME, organism-based. The arrangement: dose 30 mg/kg, route intraperitoneal.
The nature of series [9]: Plasma clearance in rat at 2 mg/kg, iv. It is filed as ADME, organism-based. The arrangement: dose 2 mg/kg, route intravenous.
Series [10] concerns Rattus norvegicus. Nature of the series: Decrease in (R)-alpha-methylhistamine-induced water intake in rat at 30 mg/kg, ip. It counts as functional, organism-based. More on the design: dose 30 mg/kg. An outline of the steps: (§2)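 Water intake was induced in rats by the H3R agonist (R)-α-methylhistamine, which acts via central H3R. Antagonist was dosed ip. Significance was p <0.05 versus vehicle and versus (R)-α-methylhistamine alone.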

A short description of series [11]: Tmax in rat at 10 mg/kg, po. It is filed as ADME, organism-based. More on the design: dose 10 mg/kg, route oral. The settings on record: in vivo.
Series [12] in a line: Volume of distribution at steady state in rat at 2 mg/kg, iv. It counts as ADME, organism-based. More on the design: dose 2 mg/kg, route intravenous. To be noted: in vivo, read-out: Vdss.
Series [13] can be described thus: AUC in rat at 10 mg/kg, po. It is filed as ADME, organism-based. The arrangement: dose 10 mg/kg, route oral. To be noted: plasma.
A short description of series [14]: Half life in rat at 10 mg/kg, po. It is filed as ADME, organism-based. More on the design: dose 10 mg/kg, route oral. To be noted: in vivo.
The test system of series [15] is Rattus norvegicus. Nature of the series: Reversal of delay-induced retention deficit behavior in ip dosed rat assessed as differential novel and familiar object recognition. To be noted: read-out: MED. It counts as functional. An outline of the steps:
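Rats received test compound ip at 0.1, 0.3, 1 or 3 mg/kg, or vehicle, before the learning trial. Exploration of the novel and familiar objects was then scored. Groups were compared with vehicle, with significance at p <0.03 and p <0.005.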

Series [16] can be described thus: Cmax in rat brain at 30 mg/kg, ip. It counts as ADME, organism-based. More on the design: dose 30 mg/kg, route intraperitoneal.
Series [17] can be described thus: Ratio of AUC in rat brain to plasma at 30 mg/kg, ip. The settings on record: brain and plasma. It is filed as ADME, organism-based. The arrangement: dose 30 mg/kg, route intraperitoneal. The method, boiled down: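 Rats given a single 30 mg/kg intraperitoneal injection. Brain and plasma exposure were measured, with Cmax and Tmax recorded for each. The ratio is brain AUC (h ng/mL) divided by plasma AUC.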

Series [18] in a line: Oral bioavailability in rat at 10 mg/kg. It is filed as ADME, organism-based. The settings on record: in vivo.
A short description of series [19]: AUC in rat brain at 30 mg/kg, ip. It is filed as ADME, organism-based. The arrangement: dose 30 mg/kg, route intraperitoneal.
Series [20] relates to Rattus norvegicus. Nature of the series: Decrease in (R)-alpha-methylhistamine-induced water intake in rat at 10 mg/kg, ip. It is filed as functional, organism-based. The arrangement: dose 10 mg/kg. An outline of the steps: as §2
Series [21] in a line: Tmax in rat plasma at 30 mg/kg, ip. It counts as ADME, organism-based. The arrangement: dose 30 mg/kg, route intraperitoneal.
Series [22] in a line: Fraction unbound in rat brain at 30 mg/kg, ip. More on the design: dose 30 mg/kg, route intraperitoneal. It counts as ADME, organism-based.
Series [23] in a line: Tmax in rat brain at 30 mg/kg, ip. The arrangement: dose 30 mg/kg, route intraperitoneal. It counts as ADME, organism-based.
Series [24] is described as follows: Permeability across apical to basolateral side of human Caco-2 cell membrane. It counts as ADME, cell-based. To be noted: read-out: permeability.
Another series concerns Caco-2. Nature of the series: Ratio of permeability across basolateral to apical side over apical to basolateral side of human Caco-2 cell membrane. A general note: Caco-2 cells form a polarised layer with tight junctions and transporters.
The nature of series [25]: Tmax in rat plasma at 10 mg/kg, ip. The arrangement: dose 10 mg/kg, route intraperitoneal. It is filed as ADME, organism-based.
Series [26] in a line: Tmax in rat brain at 10 mg/kg, ip. It is filed as ADME, organism-based. More on the design: dose 10 mg/kg, route intraperitoneal.
Series [27] is described as follows: Fraction unbound in rat brain at 10 mg/kg, ip. It is filed as ADME, organism-based. The arrangement: dose 10 mg/kg, route intraperitoneal.
Series [28] in a line: AUC in rat plasma at 10 mg/kg, ip. It counts as ADME, organism-based. More on the design: dose 10 mg/kg, route intraperitoneal.
Series [29] can be described thus: Cmax in rat plasma at 10 mg/kg, ip. It is filed as ADME, organism-based. More on the design: dose 10 mg/kg, route intraperitoneal.
Series [30] can be described thus: Cmax in rat brain at 10 mg/kg, ip. It counts as ADME, organism-based. More on the design: dose 10 mg/kg, route intraperitoneal.
Series [31] in a line: AUC in rat brain at 10 mg/kg, ip. It is filed as ADME, organism-based. The arrangement: dose 10 mg/kg, route intraperitoneal.

Sequence of Histamine H3 receptor (Homo sapiens, UniProt Q9Y5N1) (Q9Y5N1 whole entry): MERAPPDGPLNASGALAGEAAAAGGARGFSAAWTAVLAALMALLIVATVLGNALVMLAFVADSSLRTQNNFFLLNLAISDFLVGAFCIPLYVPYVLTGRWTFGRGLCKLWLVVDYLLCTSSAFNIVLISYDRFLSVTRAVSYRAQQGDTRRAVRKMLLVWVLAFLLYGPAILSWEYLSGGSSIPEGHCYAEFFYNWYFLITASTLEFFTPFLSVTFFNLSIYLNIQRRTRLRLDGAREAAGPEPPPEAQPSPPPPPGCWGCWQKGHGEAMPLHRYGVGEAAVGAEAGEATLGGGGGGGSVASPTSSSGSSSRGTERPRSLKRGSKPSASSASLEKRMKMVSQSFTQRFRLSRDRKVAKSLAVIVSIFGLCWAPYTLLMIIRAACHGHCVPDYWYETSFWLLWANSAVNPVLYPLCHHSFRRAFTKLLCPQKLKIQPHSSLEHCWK
Sequence of Histamine H3 receptor (Rattus norvegicus, UniProt Q9QYN8) (Q9QYN8 whole entry): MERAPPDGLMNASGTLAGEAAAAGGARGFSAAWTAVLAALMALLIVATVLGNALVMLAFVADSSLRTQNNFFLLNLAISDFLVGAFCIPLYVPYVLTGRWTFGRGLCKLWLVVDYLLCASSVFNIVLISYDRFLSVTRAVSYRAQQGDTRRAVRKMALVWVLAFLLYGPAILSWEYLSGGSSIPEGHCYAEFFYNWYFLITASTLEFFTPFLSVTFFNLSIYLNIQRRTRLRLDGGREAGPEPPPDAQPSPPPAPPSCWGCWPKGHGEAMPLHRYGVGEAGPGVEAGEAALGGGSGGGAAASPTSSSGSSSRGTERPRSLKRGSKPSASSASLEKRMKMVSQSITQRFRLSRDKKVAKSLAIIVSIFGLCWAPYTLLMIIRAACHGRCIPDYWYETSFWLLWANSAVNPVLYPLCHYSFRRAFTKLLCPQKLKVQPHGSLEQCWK

In series [1], `O=C(c1ccc(Cn2ccc3cc(Cl)ccc32)cc1)N1CC[C@H](N2CCCC2)C1` yielded a solubility of 10 µg/mL (≈ 24.5 µM). Further, in series [2], the Papp worked out at 7.8 ×10⁻⁶ cm/s. The pBBB in [3] came to 8.1 ×10⁻⁶ cm/s. The compound further gave a Ki at Histamine H3 receptor [4] of 0.13 µM.

For `CCN(C)C1CCN(C(=O)c2ccc(Cn3c(-c4ccccc4)nc4ccccc43)cc2)C1` (stereo unspecified), the affinity on Histamine H3 receptor [4] corresponds to a Ki of 0.091 µM.

Regarding `Cc1nc2ccccc2n1Cc1ccc(C(=O)N2CCC(N(C)C)C2)cc1` (stereo unspecified), on Histamine H3 receptor [4], the inhibition constant Ki is 0.017 µM.

`CN(C)C1CCN(C(=O)c2ccc(Cn3c(-c4ccccn4)nc4ccccc43)cc2)C1` (stereo unspecified) displayed a Ki on Histamine H3 receptor [4] of 0.235 µM. This Ki lies about 14-fold higher than the previous one.

In turn, `O=C(c1ccc(Cn2c(-c3ccccc3)nc3ccccc32)cc1)N1CCC(N2CCCC2)C1` (stereo unspecified) had a Ki at Histamine H3 receptor [4] of 0.01 µM.

`CN(CCO)C1CCN(C(=O)c2ccc(Cn3c(-c4ccccc4)nc4ccccc43)cc2)C1` (stereo unspecified): the affinity at Histamine H3 receptor [4] corresponds to a Ki of 1.2 µM.

Compound `Cc1nc2ccccc2n1Cc1ccc(C(=O)N2CC[C@H](N3CCCC3)C2)cc1` came in with a solubility in [1] of 32 µg/mL (≈ 82.4 µM). In addition, in [2], the Papp came to 0.3 ×10⁻⁶ cm/s. The compound also displayed a pBBB in [3] of 4 ×10⁻⁶ cm/s.

As for `O=C(c1ccccc1Cn1cnc2ccccc21)N1CCC(N2CCCC2)C1` (stereo unspecified), the inhibition constant Ki at Histamine H3 receptor [4] turned out to be 4 µM.

Turning to `O=C(c1ccc(Cn2ccc3cccc(Cl)c32)cc1)N1CC[C@H](N2CCCC2)C1`, the figures for the Ki at Histamine H3 receptor [5] and on Histamine H3 receptor [4] were 0.0217 µM and 0.0025 µM, respectively. For the same compound, the concentration in solution in series [1] (solubility) came to 18 µg/mL (≈ 44.1 µM). Besides, the Papp in series [2] stood at 6.5 ×10⁻⁶ cm/s. Further, the pBBB in series [3] was 7 ×10⁻⁶ cm/s. In addition, the AUC in [6] is 2180 ng·h/mL; in series [13], 63 ng·h/mL; in series [19] it was 15000 ng·h/mL. The highest concentration (Cmax) in series [7] was found to be 22 ng/mL; in series [8], 1090 ng/mL; in [16], 16 µM. Also, the clearance in series [9] is 112 mL/min/kg. Further, the result in the series with Rattus norvegicus [10] and in the series on Rattus norvegicus [20] was Active. Moreover, the figures for the time of peak concentration (Tmax) in series [11], in series [21] and in series [23] were 1.2 h, 0.5 h and 0.5 h, respectively. In addition, the Vd in series [12] was 7.3 L/kg. In [14], this compound showed a half-life of 1.9 h. Further, in the series on Rattus norvegicus [15], the minimal effective dose was 0.3 mg/kg. In addition, the Kp in [17] stood at 6.9. The bioavailability in series [18] worked out at 5%. The compound also gave a fraction unbound in series [22] of 0.035.

Turning to `CN(C)C1CCN(C(=O)c2ccc(Cn3c(-c4ccccc4)nc4ccccc43)cc2)C1` (stereo unspecified), the solubility in series [1] is > 100 µg/mL. Also, the Papp in series [2] is 4.4 ×10⁻⁶ cm/s. The same compound displayed a pBBB in series [3] of 9.4 ×10⁻⁶ cm/s. The same compound had a Ki on Histamine H3 receptor [4] of 0.1 µM. Further, the Papp A→B in series [24] stood at 84.9 ×10⁻⁶ cm/s. In addition, the Ratio with Caco-2 came to 1.3.

On Histamine H3 receptor [4], `CN(C)C1CCN(C(=O)c2ccc(Cn3cnc4ccccc43)cc2)C1` (stereo unspecified) gave a Ki of 0.39 µM.

The compound `O=C(c1ccc(Cn2ccc3ccc(Cl)cc32)cc1)N1CC[C@H](N2CCCC2)C1` had a solubility in [1] of 13 µg/mL (≈ 31.9 µM). For the same compound, the Papp in [2] was determined as 7.3 ×10⁻⁶ cm/s. Besides, in series [3], the pBBB is given as 8.6 ×10⁻⁶ cm/s. On Histamine H3 receptor [4], the Ki came to 0.15 µM.

For the compound `O=C(c1ccc(Cn2cnc3ccccc32)cc1)N1CC[C@H](N2CCCC2)C1`, the concentration in solution in series [1] (solubility) came to 51 µg/mL (≈ 136 µM). Also, in series [2], the Papp was 0.3 ×10⁻⁶ cm/s. The same compound yielded a pBBB in series [3] of 3.7 ×10⁻⁶ cm/s. In addition, the Tmax turned out to be 1 h in series [25], 1 h in series [26] and 0.4 h in series [11]. This compound also had a fraction unbound in [27] of 0.138. For the same compound, the peak concentration (Cmax) in series [7] was 1750 ng/mL; in series [29], 388 ng/mL; in [30], 0.245 µM. Further, the clearance in series [9] was 56 mL/min/kg. In addition, the Vd in series [12] came to 3.6 L/kg. Besides, the AUC is 2740 ng·h/mL in series [13], 1040 ng·h/mL in [28] and 231 ng·h/mL in [31]. Further, the half-life in series [14] is 1.3 h. In addition, the bioavailability in series [18] came out at 93%.

Turning to `O=C(c1ccc(Cn2ccc3ccccc32)cc1)N1CC[C@H](N2CCCC2)C1`, the solubility in series [1] turned out to be 28 µg/mL (≈ 75 µM). In addition, the Papp in series [2] was 8.3 ×10⁻⁶ cm/s. Further, the pBBB in series [3] was found to be 9.4 ×10⁻⁶ cm/s. Moreover, at Histamine H3 receptor [4], the Ki is 0.015 µM.

On to `O=C(c1cccc(Cn2cnc3ccccc32)c1)N1CCC(N2CCCC2)C1` (stereo unspecified), for which the inhibition constant Ki on Histamine H3 receptor [4] stood at 0.4 µM.

As for `CN(C)[C@H]1CCN(C(=O)c2ccc(Cn3c(-c4ccccc4)nc4ccccc43)cc2)C1`, affinity at Histamine H3 receptor [4] was put at a Ki of 0.065 µM.

`CN(C)[C@@H]1CCN(C(=O)c2ccc(Cn3c(-c4ccccc4)nc4ccccc43)cc2)C1` returned a Ki at Histamine H3 receptor [4] of 0.44 µM.
